Source: ChEMBL document CHEMBL4138115, “An evaluation of Minor Groove Binders as anti-fungal and anti-mycobacterial therapeutics” (Eur J Med Chem, 2017)
Converted amounts (≈) assume the structure as drawn. The source made the active and inactive calls. No cut-off for these calls is given here.

Experiments:
Staphylococcus aureus = test: Antibacterial activity against methicillin-resistant Staphylococcus aureus ATCC 43300 after 18 hrs by two-fold serial dilution assay; type: functional; details: ATCC 43300, 18 h
Outline: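 MRSA ATCC 43300 grown overnight in cation-adjusted Mueller Hinton broth at 37 °C, diluted 40-fold, grown 1.5–3 h to mid-log. Inoculated at 5 × 10⁵ CFU/mL into two-fold compound dilutions (final 32–0.25 range). Incubated 18 h at 37 °C without shaking; OD600 read. Inhibition normalised to media-only and untreated-bacteria controls. MIC taken as lowest concentration giving ≥80% inhibition; duplicates (n = 2).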

[1] = tested on: Mycobacterium tuberculosis; test: Antimycobacterial activity against GFP labelled Mycobacterium tuberculosis H37Rv up to 14 days by fluorescence assay; type: functional
Outline: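 GFP-labelled Mtb H37Rv at 1 × 10^5 CFU/well in 7H9 broth with 10% OADC and 25 kanamycin. Two-fold compound dilutions were tested. Incubated at 37 °C without shaking.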

Candida albicans = test: Antifungal activity against Candida albicans ATCC 90028 after 24 hrs by resazurin dye-based two-fold serial dilution assay; type: functional; details: ATCC 90028, 24 h
Cryptococcus neoformans = test: Antifungal activity against Cryptococcus neoformans ATCC 208821 after 24 hrs by resazurin dye-based two-fold serial dilution assay; type: functional
Trypanosoma congolense = test: Antiparasitic activity against Trypanosoma congolense IL3000 after 69 hrs by Alamar blue assay; type: functional, organism-based; details: IL3000, 69 h
Outline: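 Bloodstream-form IL3000 counted electronically and seeded at 1.25 × 10⁵ trypanosomes/ml into threefold serial compound dilutions. Kept 69 h at 34 °C, 5% CO₂, then resazurin (12.5 mg per 100 mL PBS) added for 3 h. Fluorescence ex 536/em 588 nm gives EC50. Three separate assay runs.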

[2] = tested on: Trypanosoma brucei brucei; test: Antiparasitic activity against Trypanosoma brucei brucei Lister 427 after 48 hrs by Alamar blue assay; type: functional, organism-based; details: Lister 427, 48 h
Outline: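 Bloodstream-form Lister 427 in HMI-9 with 10% heat-inactivated FBS, counted by haemocytometer and seeded at 2 × 10⁴ cells/mL over serial compound dilutions. After 48 h at 37 °C, 5% CO₂, resazurin (0.49 mM solution in PBS) added for a further 24 h. Fluorescence ex 544/em 590 nm; EC50 from curve fit. Duplicates, at least three independent occasions.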

[3] = Cytotoxicity against HEK293 cells reduction in cell viability after 20 hrs by resazurin dye based fluorescence assay; details: human
Outline: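 HEK-293 cells at 4000 per well in DMEM with 10% FBS, exposed to two-fold dilutions from 32 to 0.25 (final) for 20 h at 37 °C, 5% CO₂. Resazurin added (100 final) for 3 h more; fluorescence ex 560/em 590 nm. CC50 is the concentration giving 50% cytotoxicity. Duplicates.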

[4] = Lipophilicity of the compound assessed as retention time by HPLC method; type: physicochemical
Outline: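 Reverse-phase C18 HPLC with water and acetonitrile, each containing 0.1% TFA. Gradient runs from 100% water to 100% acetonitrile over 1 h; lipophilicity reported as retention time in minutes.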

Salmon testes DNA = test: Binding affinity to wild type salmon sperm DNA assessed as change in melting temperature at 10 uM; type: nucleic-acid assay; details: Salmonidae
[5] = Selectivity index, ratio of CC50 for cytotoxicity against HEK293 cells to MIC50 for antimycobacterial activity against GFP labelled Mycobacterium tuberculosis H37Rv; type: toxicity, cell-based; details: human, read-out: Selectivity Index

Row | Structure (SMILES) | MIC80 (Staphylococcus aureus) | MIC99 [1] | MIC80 (Candida albicans) | MIC70 (Cryptococcus neoformans) | EC50 (Trypanosoma congolense) | EC50 [2] | CC50 at 20 h [3] | Retention_time [4] | ΔTm (Salmon testes DNA) | MIC99 ([1]; 336 h) | selectivity ratio [5]
1 | CC(C)CCc1sc(NC(=O)c2cc(NC(=O)c3cc(NC(=N)c4cnc5ccccc5c4)cn3C)cn2C)nc1C(=O)NCCCN(C)C | 1 µg/mL (≈ 1.43 µM) | inactive | > 32 µg/mL | 0.25 µg/mL (≈ 0.359 µM) | 1.9 µM | 3.3 µM | 1.2 µg/mL (≈ 1.72 µM) | 27.3 min | 2 °C | – | –
2 | CC(=O)Nc1cc(C(=O)Nc2cc(C(=O)Nc3cc(C(=O)NCCCN(C)C)n(CCC(C)C)c3)n(C)c2)n(C)c1 | > 32 µg/mL | inactive | > 32 µg/mL | >32 µg/mL | 6.5 µM | 54 µM | – | 22.8 min | 3 °C | – | –
3 | CC(C)CCc1sc(NC(=O)c2cc(NC(=O)c3cc(NC(=N)c4ccccc4)cn3C)cn2C)nc1C(=O)NCCCN(C)C | > 32 µg/mL | – | > 32 µg/mL | 4 µg/mL (≈ 6.19 µM) | 5.8 µM | 23 µM | > 32 µg/mL | 26.2 min | 7 °C | 25 µg/mL (≈ 38.7 µM) | –
4 | COc1cccc(C(=N)Nc2cc(C(=O)Nc3cc(C(=O)Nc4nc(C(=O)NCCCN(C)C)c(CCC(C)C)s4)n(C)c3)n(C)c2)c1 | 1 µg/mL (≈ 1.48 µM) | – | > 32 µg/mL | 2 µg/mL (≈ 2.96 µM) | 5.8 µM | 17 µM | > 32 µg/mL | 26.8 min | 7 °C | 25 µg/mL (≈ 37 µM) | –
5 | CN(C)CCCNC(=O)c1cc(NC(=O)c2cc(NC(=O)c3cc(NC(=N)c4cnc5ccccc5c4)cn3C)cn2C)cn1C | > 32 µg/mL | – | > 32 µg/mL | 8 µg/mL (≈ 12.8 µM) | 0.6 µM | 5.7 µM | > 32 µg/mL | 19.7 min | > 17 °C | 25 µg/mL (≈ 40.1 µM) | –
6 | CC(C)CCc1sc(NC(=O)c2cc(NC(=O)c3cc(NC(=N)N)cn3C)cn2C)nc1C(=O)NCCCN(C)C | 16 µg/mL (≈ 27.4 µM) | inactive | > 32 µg/mL | 4 µg/mL (≈ 6.84 µM) | 6.1 µM | 15 µM | 20 µg/mL (≈ 34.2 µM) | 23.4 min | 4 °C | – | –
7 | CC(C)CCn1cc(NC(=O)c2cc(NC(=O)c3cc(NC(=N)c4ccccc4)cn3C)cn2C)cc1C(=O)NCCCN(C)C | > 32 µg/mL | inactive | > 32 µg/mL | >32 µg/mL | 1.2 µM | 33 µM | – | 22.6 min | 8 °C | – | –
8 | COc1cccc(C(=N)Nc2cc(C(=O)Nc3cc(C(=O)Nc4cc(C(=O)NCCCN(C)C)n(CCC(C)C)c4)n(C)c3)n(C)c2)c1 | > 32 µg/mL | inactive | > 32 µg/mL | >32 µg/mL | 1.4 µM | 24 µM | > 32 µg/mL | 23.8 min | 5 °C | – | –
9 | CN(C)CCCNC(=O)c1cc(NC(=O)c2cc(NC(=O)c3cc(NC(=N)N)cn3C)cn2C)cn1C | > 32 µg/mL | inactive | > 32 µg/mL | >32 µg/mL | 6.2 µM | > 100 µM | – | 14.2 min | 5 °C | – | –
10 | CN(C)CCCNC(=O)c1cc(NC(=O)c2cc(NC(=O)c3cc(NC(=N)c4ccccc4)cn3C)cn2C)cn1C | > 32 µg/mL | inactive | > 32 µg/mL | >32 µg/mL | 2.2 µM | > 100 µM | – | 17.8 min | 11 °C | – | –
11 | CC(C)CCn1cc(NC(=O)c2cc(NC(=O)c3cc(NC(=N)c4cnc5ccccc5c4)cn3C)cn2C)cc1C(=O)NCCCN(C)C | 32 µg/mL (≈ 47.1 µM) | – | > 32 µg/mL | 8 µg/mL (≈ 11.8 µM) | 0.82 µM | 2.7 µM | 12 µg/mL (≈ 17.7 µM) | 24.8 min | 17 °C | 25 µg/mL (≈ 36.8 µM) | –
12 | COc1cccc(C(=N)Nc2cc(C(=O)Nc3cc(C(=O)Nc4cc(C(=O)NCCCN(C)C)n(C)c4)n(C)c3)n(C)c2)c1 | > 32 µg/mL | inactive | > 32 µg/mL | >32 µg/mL | 1.4 µM | 44 µM | – | 17.5 min | 11 °C | – | –
13 | CC(C)CCc1sc(NC(=O)c2cc(NC(=O)c3cc(NC(=N)c4cccc(Cl)c4)cn3C)cn2C)nc1C(=O)NCCCN(C)C | 2 µg/mL (≈ 2.94 µM) | – | > 32 µg/mL | 2 µg/mL (≈ 2.94 µM) | 5.6 µM | 13 µM | 9.2 µg/mL (≈ 13.5 µM) | 26.9 min | 5 °C | 13 µg/mL (≈ 19.1 µM) | –
14 | CC(=O)Nc1cc(C(=O)Nc2cc(C(=O)Nc3nc(C(=O)NCCCN(C)C)c(CCC(C)C)s3)n(C)c2)n(C)c1 | 16 µg/mL (≈ 27.4 µM) | inactive | > 32 µg/mL | 16 µg/mL (≈ 27.4 µM) | 9.1 µM | 28 µM | > 32 µg/mL | 27.1 min | 4 °C | – | –
15 | CC(C)CCc1sc(NC(=O)c2cc(NC(=O)c3cc(NC(=N)c4ccc(Cl)cc4)cn3C)cn2C)nc1C(=O)NCCCN(C)C | 8 µg/mL (≈ 11.8 µM) | – | > 32 µg/mL | 4 µg/mL (≈ 5.88 µM) | 4.3 µM | 13 µM | 10 µg/mL (≈ 14.7 µM) | 26.8 min | 4 °C | 13 µg/mL (≈ 19.1 µM) | –
16 | CC(C)CCc1sc(NC(=O)c2cc(NC(=O)c3cc(NC(=N)c4cccc(F)c4)cn3C)cn2C)nc1C(=O)NCCCN(C)C | 8 µg/mL (≈ 12.1 µM) | – | > 32 µg/mL | 8 µg/mL (≈ 12.1 µM) | 5.5 µM | 18 µM | 18 µg/mL (≈ 27.1 µM) | 26.2 min | 4 °C | 3.1 µg/mL (≈ 4.67 µM) | 25
17 | CC(=O)Nc1cc(C(=O)Nc2cc(C(=O)Nc3cc(C(=O)NCCCN(C)C)n(C)c3)n(C)c2)n(C)c1 | > 32 µg/mL | inactive | > 32 µg/mL | >32 µg/mL | 7 µM | > 100 µM | – | 18.3 min | 5 °C | – | –
18 | CC(C)CCc1sc(NC(=O)c2cc(NC(=O)c3cc(NC(=N)c4ccc(F)cc4)cn3C)cn2C)nc1C(=O)NCCCN(C)C | 8 µg/mL (≈ 12.1 µM) | – | > 32 µg/mL | 4 µg/mL (≈ 6.03 µM) | 10 µM | 18 µM | 18 µg/mL (≈ 27.1 µM) | 26.2 min | 9 °C | 3.1 µg/mL (≈ 4.67 µM) | 25
19 | CC(C)CCn1cc(NC(=O)c2cc(NC(=O)c3cc(NC(=N)N)cn3C)cn2C)cc1C(=O)NCCCN(C)C | > 32 µg/mL | inactive | > 32 µg/mL | 32 µg/mL (≈ 56.5 µM) | 5.2 µM | 49 µM | > 32 µg/mL | 20.1 min | 4 °C | – | –
